# Assay results as given in ChEMBL document CHEMBL2384906, “Biological activity, design, synthesis and structure activity relationship of some novel derivatives of curcumin containing sulfonamides” (Eur J Med Chem, 2013).
# Activity calls are given as the source filed them. The rule behind the calls is not given here.
# Legend:
# Curvularia lunata [1] = experiment: Antifungal activity against Curvularia lunata MTCC 581 assessed as zone of inhibition at 20 uM after 48 hrs by disc diffusion method; format: functional
# Method in brief: (§1)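 Spores from 4-day potato dextrose agar cultures, suspended in sterile water at 1.5 × 10⁵ CFU/mL. 0.2 mL was spread on potato dextrose agar. 5 mm filter-paper discs soaked with test compound were laid on the lawn. Incubation was 48 h at 28 °C, then the inhibition zone was measured in mm. Fluconazole was the positive control and acetone the negative control.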
# Curvularia lunata [2] = experiment: Antifungal activity against Curvularia lunata MTCC 581 assessed as zone of inhibition at 40 uM after 48 hrs by disc diffusion method; format: functional; conditions: MTCC 581, 48 h, read-out: IZ; method in brief: as §1
# Pseudomonas aeruginosa [3] = experiment: Antimicrobial activity against Pseudomonas aeruginosa ATCC 15499 assessed as diameter of inhibition zone at 80 uM after 24 hrs by Kirby -Baur disc diffusion method; format: functional; conditions: ATCC 15499, 24 h, read-out: DIZ
# Method in brief: (§2)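 Kirby-Bauer disc diffusion was used. Acetone stocks (160 µM) were serially doubled down to 80, 40 and 20 µM. 4 µL of each went onto 5 mm sterile paper discs, which were dried 30 min at 50 °C. Inoculum was 1.5 × 10⁸ CFU/mL diluted to 3 × 10² CFU/mL, and 50 µL was spread on Mueller-Hinton agar. After 24 h at 37 °C the inhibition-zone diameter was measured. Ciprofloxacin served as positive control.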
# Bacillus cereus [4] = experiment: Antimicrobial activity against Bacillus cereus MTCC 7350 assessed as diameter of inhibition zone at 80 uM after 24 hrs by Kirby -Baur disc diffusion method; format: functional; conditions: MTCC 7350, 24 h, read-out: DIZ; method in brief: as §2
# Escherichia coli [5] = experiment: Antimicrobial activity against Escherichia coli ATCC 35218 after 24 hrs by broth micro serial dilution method; format: functional; conditions: ATCC 35218, 24 h
# Method in brief: (§3)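 This was broth microdilution in autoclaved Mueller-Hinton broth. 150 µL of compound per well was serially diluted […], and 50 µL of test organism was added. Plates were incubated 24 h at 37 °C and optical density was read.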
# Trichoderma viride [6] = experiment: Antifungal activity against Trichoderma viride MTCC 1107 after 48 hrs; format: functional; conditions: MTCC 1107, 48 h
# Trichoderma viride [7] = experiment: Antifungal activity against Trichoderma viride MTCC 1107 assessed as zone of inhibition at 40 uM after 48 hrs by disc diffusion method; format: functional; method in brief: as §1
# Curvularia lunata [8] = experiment: Antifungal activity against Curvularia lunata MTCC 581 assessed as zone of inhibition at 80 uM after 48 hrs by disc diffusion method; format: functional; conditions: MTCC 581, 48 h, read-out: IZ; method in brief: as §1
# Salmonella typhi [9] = experiment: Antimicrobial activity against Salmonella typhi ATCC 23564 after 24 hrs by broth micro serial dilution method; format: functional, Salmonella enterica subsp. enterica serovar Typhi; conditions: Salmonella enterica, ATCC 23564, 24 h
# Trichoderma viride [10] = experiment: Antifungal activity against Trichoderma viride MTCC 1107 assessed as zone of inhibition at 80 uM after 48 hrs by disc diffusion method; format: functional; conditions: MTCC 1107, 48 h, read-out: IZ; method in brief: as §1
# Staphylococcus aureus [11] = experiment: Antimicrobial activity against Staphylococcus aureus ATCC 11632 assessed as diameter of inhibition zone at 80 uM after 24 hrs by Kirby -Baur disc diffusion method; format: functional; method in brief: as §2
# Pseudomonas aeruginosa [12] = experiment: Antimicrobial activity against Pseudomonas aeruginosa ATCC 15499 after 24 hrs by broth micro serial dilution method; format: functional; conditions: ATCC 15499, 24 h; method in brief: as §3
# Aspergillus niger [13] = experiment: Antifungal activity against Aspergillus niger MTCC 1108 after 48 hrs; format: functional
# Curvularia lunata [14] = experiment: Antifungal activity against Curvularia lunata MTCC 581 after 48 hrs; format: functional; conditions: MTCC 581, 48 h
# Salmonella typhi [15] = experiment: Antimicrobial activity against Salmonella typhi ATCC 23564 assessed as diameter of inhibition zone at 40 uM after 24 hrs by Kirby -Baur disc diffusion method; format: functional, Salmonella enterica subsp. enterica serovar Typhi; conditions: Salmonella enterica, ATCC 23564, 24 h; read-out: DIZ
# Escherichia coli [16] = experiment: Antimicrobial activity against Escherichia coli ATCC 35218 assessed as diameter of inhibition zone at 80 uM after 24 hrs by Kirby -Baur disc diffusion method; format: functional; conditions: ATCC 35218, 24 h, read-out: DIZ; method in brief: as §2
# Pseudomonas aeruginosa [17] = experiment: Antimicrobial activity against Pseudomonas aeruginosa ATCC 15499 assessed as diameter of inhibition zone at 40 uM after 24 hrs by Kirby -Baur disc diffusion method; format: functional; method in brief: as §2
# Pseudomonas aeruginosa [18] = experiment: Antimicrobial activity against Pseudomonas aeruginosa ATCC 15499 assessed as diameter of inhibition zone at 20 uM after 24 hrs by Kirby -Baur disc diffusion method; format: functional; method in brief: as §2
# Escherichia coli [19] = experiment: Antimicrobial activity against Escherichia coli ATCC 35218 assessed as diameter of inhibition zone at 40 uM after 24 hrs by Kirby -Baur disc diffusion method; format: functional; method in brief: as §2
# Salmonella typhi [20] = experiment: Antimicrobial activity against Salmonella typhi ATCC 23564 assessed as diameter of inhibition zone at 20 uM after 24 hrs by Kirby -Baur disc diffusion method; format: functional; conditions: Salmonella enterica subsp. enterica serovar Typhi
# Aspergillus flavus [21] = experiment: Antifungal activity against Aspergillus flavus MTCC 1021 after 48 hrs; format: functional
# Bacillus cereus [22] = experiment: Antimicrobial activity against Bacillus cereus MTCC 7350 after 24 hrs by broth micro serial dilution method; format: functional; conditions: MTCC 7350, 24 h; method in brief: as §3
# Escherichia coli [23] = experiment: Antimicrobial activity against Escherichia coli ATCC 35218 assessed as diameter of inhibition zone at 20 uM after 24 hrs by Kirby -Baur disc diffusion method; format: functional; method in brief: as §2
# Mus musculus = experiment: Antiinflammatory activity in mouse assessed as inhibition of carrageenan-induced increase in paw volume at 200 mg/kg, ip administered 1 hr prior to carrageenan challenge measured after 3 hrs relative to control; format: functional; conditions: route intraperitoneal
# Method in brief: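 Mice were fasted 2 h and placed in groups of five. Controls received saline i.p. Phenylbutazone was given at 100 mg/kg i.p., curcumin at 200 mg/kg i.p., and derivatives at 200 mg/kg. After 1 h, 0.1 mL of 1% carrageenan in saline was injected subplantar into the right hind paw. Paw volume was followed by plethysmometer for 3 h, and % inhibition was calculated as (Vc − Vt)/Vc × 100.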
# Trichoderma viride [24] = experiment: Antifungal activity against Trichoderma viride MTCC 1107 assessed as zone of inhibition at 20 uM after 48 hrs by disc diffusion method; format: functional; method in brief: as §1
# Salmonella typhi [25] = experiment: Antimicrobial activity against Salmonella typhi ATCC 23564 assessed as diameter of inhibition zone at 80 uM after 24 hrs by Kirby -Baur disc diffusion method; format: functional, Salmonella enterica subsp. enterica serovar Typhi; conditions: Salmonella enterica, ATCC 23564, 24 h; read-out: DIZ
# Staphylococcus aureus [26] = experiment: Antimicrobial activity against Staphylococcus aureus ATCC 11632 after 24 hrs by broth micro serial dilution method; format: functional; conditions: ATCC 11632, 24 h; method in brief: as §3
# Aspergillus flavus [27] = experiment: Antifungal activity against Aspergillus flavus MTCC 1021 assessed as zone of inhibition at 80 uM after 48 hrs by disc diffusion method; format: functional; method in brief: as §1
# Aspergillus niger [28] = experiment: Antifungal activity against Aspergillus niger MTCC 1108 assessed as zone of inhibition at 80 uM after 48 hrs by disc diffusion method; format: functional; method in brief: as §1
smiles,measurement,setting,value
COc1cc(/C=C/C(=O)CC(=O)/C=C/c2ccc(O)c(OC)c2)ccc1O [CURCUMIN],inhibition zone (IZ),Curvularia lunata [1],inactive
same,zone of inhibition at 40 µM,Curvularia lunata [2],9 mm
same,zone of inhibition at 80 µM,Pseudomonas aeruginosa [3],11 mm
same,zone of inhibition at 80 µM,Bacillus cereus [4],9 mm
same,MIC,Escherichia coli [5],> 80 µM
same,MIC,Trichoderma viride [6],> 80 µM
same,inhibition zone (IZ),Trichoderma viride [7],inactive
same,zone of inhibition at 80 µM,Curvularia lunata [8],11 mm
same,MIC,Salmonella typhi [9],> 80 µM
same,zone of inhibition at 80 µM,Trichoderma viride [10],9 mm
same,diameter of the inhibition zone (DIZ),Staphylococcus aureus [11],inactive
same,MIC,Pseudomonas aeruginosa [12],> 80 µM
same,MIC,Aspergillus niger [13],inactive
same,MIC,Curvularia lunata [14],> 80 µM
same,zone of inhibition at 40 µM,Salmonella typhi [15],9 mm
same,zone of inhibition at 80 µM,Escherichia coli [16],12 mm
same,diameter of the inhibition zone (DIZ),Pseudomonas aeruginosa [17],inactive
same,diameter of the inhibition zone (DIZ),Pseudomonas aeruginosa [18],inactive
same,diameter of the inhibition zone (DIZ),Escherichia coli [19],inactive
same,diameter of the inhibition zone (DIZ),Salmonella typhi [20],inactive
same,MIC,Aspergillus flavus [21],inactive
same,MIC,Bacillus cereus [22],> 80 µM
same,diameter of the inhibition zone (DIZ),Escherichia coli [23],inactive
same,inhibition in vivo at 200 mg/kg,Mus musculus,12.9%
same,inhibition zone (IZ),Trichoderma viride [24],inactive
same,zone of inhibition at 80 µM,Salmonella typhi [25],11 mm
same,MIC,Staphylococcus aureus [26],80 µM
same,inhibition zone (IZ),Aspergillus flavus [27],inactive
same,inhibition zone (IZ),Aspergillus niger [28],inactive
